Experimental data as given in article PMC12065821 (Scientific Reports, 2025).

Assays:
[1] = cited from earlier work
[2] = test system: human kidney proximal tubular HK-2 cells; details: identical dose of 0.75 mM; cited from earlier work
rats [3] = test: Renal histological examination; assay type: in vivo; details: rat kidney; for histological lesions during the first 2 h: PAS stain; for maximal SQS: mean ± SD, SD
[4] = rats; CMS and formed colistin; cited from earlier work
[5] = physiologically-based PK model; cited from earlier work
[6] = PK-TD model, PK component; assay type: in vivo; details: rats, single i.p. CMS 10 mg/kg CBA, one-compartment PK-TD model, mean ± SD
Outline: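 Plasma prodrug and formed colistin/colistin B concentrations after i.p. dosing were fitted by a compartmental model. The final model used one compartment each for prodrug and formed drug, a conversion rate constant, and linear first-order total clearance from both. Fit was judged by R², AIC, BIC and visual inspection. Estimates are mean ± SD.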

rats [7] = test: PK-TD model, TD component; assay type: in vivo; details: i.p., mean ± SD
Outline: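 Plasma creatinine and BUN time courses were linked to plasma colistin/colistin B through an indirect hypothetical effect compartment. K_e is the rate constant from the central to the effect compartment. The effect was linear: E = E₀ + S·C_e, with E₀ the pre-dose baseline. T_lag was calculated as 1/K_e. Fit was judged by R², AIC, BIC and visual inspection. Parameters are mean ± SD.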

[8] = Kidney PK of CMS/CMS-E2 and formed colistin/colistin B; assay type: in vivo, rats; details: for Cmax CMS/CMS-E2 in kidneys: mean ± SD, SD
Outline: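 Male Sprague-Dawley rats (300 ± 15 g) got one i.p. dose in saline. At each sampling time rats were anaesthetised with tiletamine-zolazepam (40 mg/kg) and killed, and the left kidney was frozen at −70 °C. Kidney cortex was homogenised in saline (1:10 m/v, 1% BSA). Samples went through WCX solid-phase extraction with polymyxin B1 internal standard, then LC-MS/MS. Prodrug was calculated as total (after […] sulfuric acid hydrolysis) minus free colistin/colistin B. Parameters came from non-compartmental analysis.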

[9] = Plasma PK of CMS/CMS-E2 and formed colistin/colistin B; assay type: in vivo, rats; details: rat plasma, LC-MS/MS, NCA, mean ± SD
Outline: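 Male Sprague-Dawley rats were dosed once i.p. in saline, and serial jugular-vein blood was taken before and after dosing. Blood was heparinised (1%), spun at 4,982 × g for 10 min at 4 °C, and plasma stored at −70 °C. Plasma (40 µL) went through WCX solid-phase extraction with polymyxin B1 internal standard, then LC-MS/MS. Prodrug was total (acid-hydrolysed) minus free analyte. […] Values are mean ± SD, compared by Wilcoxon rank sum.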

rats [10] = test: Maximal tolerability dose; assay type: in vivo; details: intraperitoneal
patients = details: meta-analyses; cited from earlier work
rats [11] = test: Kidney injury biomarkers: plasma CR and BUN; assay type: in vivo; details: rat plasma, mean ± SD
Outline: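 Rats (male Sprague-Dawley) received one i.p. injection in saline, with a saline control group. Plasma came from serial heparinised jugular-vein samples, plus blood taken at sacrifice in a second cohort. Creatinine and blood urea nitrogen were measured on an automatic biochemical analyser. Peak levels and times to peak were taken from the time profiles and given as mean ± SD.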

[12] = single i.p. CMS or CMS-E2 20 mg/kg CBA
[13] = rat kidney cortex, single i.p. CMS or CMS-E2 20 mg/kg CBA, LC-MS/MS, NCA

In the case of colistin A, the plasma protein binding [1] is given as 56.6 ± 9.25% and the “apoptotic effect relative to colistin B” value [2] is given as “three times”.

For colistin methanesulphonate [CMS], the “histological lesions during the first 2 h” value (rats [3]; single i.p. CMS 10 mg/kg CBA) was “No obvious histological lesion”, the “histological lesions during the first 2 h” value (rats [3]; [12]) was “No obvious histological lesion” and the “recovery of histological damage at 8 h” value (rats [3]; single i.p. CMS 10 mg/kg CBA) was “most of the damage was completely recovered”. For the same substance, the “maximal SQS” value (rats [3]; single i.p. CMS 10 mg/kg CBA) was 2.00 ± 0.00, the “recovery of histological damage at 24 h” value (rats [3]; single i.p. CMS 20 mg/kg CBA) was “all damage was completely recovered” and the “maximal SQS” value (rats [3]; [12]) was 3.00 ± 0.00. The “t1/2 in prior reports” value [4] was 0.333 to 0.667 h, the “renal CMS conversion” value [5] was under 1% and the “CLCMS/CMS-E2 (total body clearance)” value [6] was 5.14 ± 0.196 mL/min/kg. The “Ka CMS/CMS-E2 (absorption rate)” value [6] was 2.02 ± 0.260 h⁻¹, the “V (volume of distribution)” value [6] was 0.194 ± 0.0128 L/kg and the “S (slope between colistin/colistin B concentration in effect compartment and CR)” value (rats [7]; E = E0 + S·Ce) was 20.9 ± 9.13 mmol/g. The “Ke (rate from colistin/colistin B central compartment to effect compartment), BUN” value (rats [7]; indirect link PK-TD model, effect = BUN) was 0.157 ± 0.100 h⁻¹, the “Ke (rate from colistin/colistin B central compartment to effect compartment), CR” value (rats [7]; indirect link PK-TD model, effect = plasma CR) was 0.833 ± 0.555 h⁻¹ and the “Tlag (lag time), BUN” value (rats [7]; reciprocal of Ke, effect = BUN) was 8.45 ± 4.08 h. The “Tlag (lag time), CR” value (rats [7]; reciprocal of Ke, effect = plasma CR) was 1.73 ± 1.22 h, the “Tmax CMS/CMS-E2 in kidneys” value ([8]; rat kidney cortex, single i.p. CMS 10 mg/kg CBA, LC-MS/MS, NCA) was 2 h and the “Cmax CMS/CMS-E2 in kidneys” value ([8]; rat kidney cortex, single i.p. CMS 10 mg/kg CBA, LC-MS/MS) was 64.2 ± 38.1 µg/g. For the same substance, the “AUC0-inf CMS/CMS-E2 in kidneys” value [8, 13] was 1620 µg·h/g, the “Tmax CMS/CMS-E2 in kidneys” value [8, 13] was 4 h and the “t1/2 CMS/CMS-E2 in kidneys” value [8, 13] was 1.03 h. For the same substance, the “Cmax CMS/CMS-E2 in kidneys” value ([8]; rat kidney cortex, single i.p. CMS or CMS-E2 20 mg/kg CBA, LC-MS/MS) was 281 ± 92.8 µg/g, the “CMS concentration in renal tissue at 6, 8 h” value ([8]; rat kidney, single i.p. CMS 10 mg/kg CBA, LC-MS/MS) was “below the lower limit” and the “CMS concentration in renal tissue at 24 h” value ([8]; rat kidney, single i.p. CMS 20 mg/kg CBA, LC-MS/MS) was “below the lower limit”. For the same substance, the “Kidney/plasma ratio of Cmax, CMS/CMS-E2” value ([8]; rats, single i.p. CMS or CMS-E2 20 mg/kg CBA) was 7.11, the “AUC0-inf CMS/CMS-E2 in plasma” value ([9]; single i.p. CMS 10 mg/kg CBA) was 30700 ± 763 ng·h/mL and the “CL/F CMS/CMS-E2” value ([9]; single i.p. CMS 10 mg/kg CBA) was 5.42 ± 0.132 mL/min/kg. For the same substance, the “Cmax CMS/CMS-E2 in plasma” value ([9]; single i.p. CMS 10 mg/kg CBA) was 21400 ± 727 ng/mL, the “Tmax CMS/CMS-E2 in plasma” value ([9]; single i.p. CMS 10 mg/kg CBA) was 0.333 ± 0.118 h and the “Vd/F CMS/CMS-E2” value ([9]; single i.p. CMS 10 mg/kg CBA) was 0.213 ± 0.0362 L/kg. For the same substance, the “t1/2 CMS/CMS-E2 in plasma” value ([9]; single i.p. CMS 10 mg/kg CBA) was 0.453 ± 0.068 h, the “AUC0-inf CMS/CMS-E2 in plasma” value [9, 12] was 149000 ± 69600 ng·h/mL and the “CL/F CMS/CMS-E2” value [9, 12] was 2.99 ± 2.02 mL/min/kg. For the same substance, the “Cmax CMS/CMS-E2 in plasma” value [9, 12] was 39500 ± 13700 ng/mL, the “Tmax CMS/CMS-E2 in plasma” value [9, 12] was 1.30 ± 0.458 h and the “Vd/F CMS/CMS-E2” value [9, 12] was 0.266 ± 0.0816 L/kg. For the same substance, the “t1/2 CMS/CMS-E2 in plasma” value [9, 12] was 1.27 ± 0.557 h, the maximal tolerability dose (rats [10]) was 20 mg/kg CBA and the “incidence of CMS-associated nephrotoxicity” value (patients) was “up to 48%”. For the same substance, the “peak BUN level” value (rats [11]; single i.p. CMS 10 mg/kg CBA) was 8.09 ± 1.66 mmol/L, the “peak CR level” value (rats [11]; single i.p. CMS 10 mg/kg CBA) was 31.3 ± 5.41 µmol/L and the “time of peak BUN” value (rats [11]; single i.p. CMS 10 mg/kg CBA) was 5.00 ± 0.00 h. The “time of peak CR level” value (rats [11]; single i.p. CMS 10 mg/kg CBA) was 2.67 ± 1.70 h, the “peak BUN level” value (rats [11]; [12]) was 17.8 ± 3.83 mmol/L and the “peak CR level” value (rats [11]; [12]) was 93.1 ± 29.8 µmol/L. The “time of peak BUN” value (rats [11]; [12]) was 7.82 ± 1.34 h and the “time of peak CR level” value (rats [11]; [12]) was 5.36 ± 1.30 h.
